This note sets out measurements from ChEMBL document CHEMBL1123768, “Synthesis and characterization of all four isomers of the muscarinic agonist 2'-methylspiro[1-azabicyclo[2.2.2]octane-3,4'-[1,3]dioxolane]” (J Med Chem, 1987).

pEC50: −log10 of the molar value. Where only a bound is given, the exact number is not on record here.

The species named for experiment [1] is Cavia porcellus. The experiment is described as follows: (§1) Determined for potency (muscarinic agonistic activity) expressed in guinea pig isolated atria in vitro. The conditions noted are these: read-out: Log EC50 (converted).
The target in experiment [2] is T1, Muscarinic acetylcholine receptor M1 (Rattus norvegicus) (UniProt P08482).
T1 sequence (whole entry): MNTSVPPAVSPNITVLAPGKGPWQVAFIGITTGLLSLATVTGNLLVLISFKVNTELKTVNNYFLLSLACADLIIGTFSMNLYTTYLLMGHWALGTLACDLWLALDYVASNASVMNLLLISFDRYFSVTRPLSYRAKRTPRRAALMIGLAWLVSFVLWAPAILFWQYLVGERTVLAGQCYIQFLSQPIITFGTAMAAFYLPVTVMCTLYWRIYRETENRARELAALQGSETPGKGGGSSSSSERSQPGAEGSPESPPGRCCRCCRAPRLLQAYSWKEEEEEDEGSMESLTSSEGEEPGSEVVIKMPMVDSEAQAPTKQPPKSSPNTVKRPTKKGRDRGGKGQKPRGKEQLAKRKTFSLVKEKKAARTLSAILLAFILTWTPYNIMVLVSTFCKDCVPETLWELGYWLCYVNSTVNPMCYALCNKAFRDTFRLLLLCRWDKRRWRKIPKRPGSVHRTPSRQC

The species entered for experiment [3] is Cavia porcellus. The experiment is described as follows: Functional efficacy compared to 1 uM muscarine and the maximum response to carbachol in guinea pig ileum. The method in brief:
(§2)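 Agonist-evoked contractions were recorded and concentration–response curves built. EC50 is the concentration giving 50% of that tissue's own maximum, reported as −log EC50 (M).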

For experiment [4], the species on record is Rattus norvegicus. Description: Determined for Functional efficacy compared to 1 uM muscarine in superior cervical ganglion. The method in brief:
(§3)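 Potentials were recorded by grease-gap between the ganglion body and the internal carotid nerve. Semicumulative concentration–response curves used 1-min agonist superfusions every 10 min. Potency is given as −log EC50 (M). Efficacy is the ratio to the maximum response to 1 µM (±)-muscarine chloride.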

The species entered for experiment [5] is Cavia porcellus. The experiment is described as follows: Functional efficacy compared to 1 uM muscarine and the maximum response to carbachol in guinea pig isolated atria.
The species named for experiment [6] is Cavia porcellus. The experiment is described as follows: (§4) Determined for potency (muscarinic agonistic activity) expressed in guinea pig ileum in vitro. The conditions noted are these: read-out: Log EC50 (converted).
For experiment [7], the species on record is Rattus norvegicus. Description: (§5) Determined for potency (muscarinic agonistic activity) expressed in superior cervical ganglion in vitro. The class given is functional. The conditions noted are these: for pEC50: Rattus norvegicus, Superior cervical ganglion. The procedure, abridged: as §3
Experiment [8] addresses T2, Muscarinic acetylcholine receptor M2 (Rattus norvegicus) (UniProt P10980).
T2 sequence (whole entry): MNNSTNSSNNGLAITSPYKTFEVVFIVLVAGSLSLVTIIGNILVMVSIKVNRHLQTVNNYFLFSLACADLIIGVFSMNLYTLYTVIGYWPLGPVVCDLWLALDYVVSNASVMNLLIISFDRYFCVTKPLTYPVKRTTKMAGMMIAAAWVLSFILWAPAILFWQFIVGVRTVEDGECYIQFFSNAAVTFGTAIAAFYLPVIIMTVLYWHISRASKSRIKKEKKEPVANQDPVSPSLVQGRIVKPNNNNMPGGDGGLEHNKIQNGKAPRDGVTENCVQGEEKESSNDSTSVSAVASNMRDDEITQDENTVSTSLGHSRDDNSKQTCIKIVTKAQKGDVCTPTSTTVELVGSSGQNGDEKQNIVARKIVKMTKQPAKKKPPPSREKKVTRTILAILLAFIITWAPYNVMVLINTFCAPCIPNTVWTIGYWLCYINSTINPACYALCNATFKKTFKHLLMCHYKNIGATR

Experiment [9] has as its target T2, Muscarinic acetylcholine receptor M2 (Rattus norvegicus). The source holds these as a separate data set.
Experiment [10] addresses T1, Muscarinic acetylcholine receptor M1 (Rattus norvegicus). This is another data set of the same source.
The species entered for experiment [11] is Cavia porcellus. The description is as §1. In kind it is functional.
Experiment [12] can be described thus: as §5. The class given is functional, tissue-based, Rattus norvegicus. The method in brief:
as §3

For experiment [13], the species on record is Cavia porcellus. The experiment is described as §4. In kind it is functional. The method in brief: as §2

Regarding `C[C@H]1OCC2(CN3CCC2CC3)O1` (stereo in doubt; 1B1), the EC50 – broadly, the concentration giving half of the maximal effect – in the experiment listed under Cavia porcellus [1] is 14.8 µM; in the experiment listed under Cavia porcellus [6], 2190 nM. Moreover, the K app amounted to 2.7 µM in experiment [2] and 2.2 µM in [8]. Besides, the FE in the experiment filed under Cavia porcellus [3], in the experiment filed under Rattus norvegicus [4] and in the experiment listed under Cavia porcellus [5] was 0.8 in each case. Besides, the “Log EC50” value in the experiment listed under Rattus norvegicus [7] is reported as -5.25.
For `CC1OCC2(CN3CCC2CC3)O1` (centres undefined) [listing 1 of 2 here], the values for the K app in experiment [9] and in experiment [10] were 13 µM and 6.8 µM, respectively.
For `C[C@@H]1OCC2(CN3CCC2CC3)O1` (stereo in doubt; 1B2) [listing 1 of 2 here], the K app in [2] is 4.1 µM; in [8], 8.5 µM.
On the same counts, the results for `CC1OCC2(CN3CCC2CC3)O1` (single isomer, unassigned) [listing 1 of 2 here] are 66 µM and 92 µM.
Take `C[C@@H]1OCC2(CN3CCC2CC3)O1` (stereo in doubt; 1B2) [listing 2 of 2 here]: the EC50 was 100 µM in the experiment filed under Cavia porcellus [1] and 20000 nM in the experiment listed under Cavia porcellus [6]. For the same molecule, the figures for the FE in the experiment filed under Cavia porcellus [3], in the experiment filed under Rattus norvegicus [4] and in the experiment listed under Cavia porcellus [5] were 0.7, 0.7 and 0.2, respectively. Further, in the experiment filed under Rattus norvegicus [7], the “Log EC50” value is listed as -4.56.
As to `C[N+](C)(C)CCOC(N)=O.[Cl-]` [CARBACHOL], the EC50 is 0.209 µM in the experiment filed under Cavia porcellus [1] and 102 nM in the experiment listed under Cavia porcellus [6]. The K app in [2] is 45 µM; in experiment [8] it was 1.9 µM. Moreover, the FE in the experiment listed under Cavia porcellus [3] and in the experiment filed under Cavia porcellus [5] was 1 throughout.
Take `CC1OCC2(CN3CCC2CC3)O1` (centres undefined) [listing 2 of 2 here]: the FE in the experiment filed under Cavia porcellus [3] turned out to be 0.8; in the experiment filed under Rattus norvegicus [4] it was 0.7; in the experiment listed under Cavia porcellus [5], 0.8. The pEC50 (usually the EC50 on a negative log10 scale, so that one unit is a factor of ten) was 4.08 in the experiment filed under Cavia porcellus [11] and 5.20 in the experiment filed under Cavia porcellus [13]. Besides, in [12], the “Log EC50” value was -4.83.
As to `C[C@@H]1O[C@H](C[N+](C)(C)C)C[C@H]1O` [MUSCARINE], the K app in experiment [2] is 28 µM; in experiment [8], 2.3 µM. Further, in the experiment listed under Rattus norvegicus [4], the FE was found to be 1.1. Also, in the experiment filed under Rattus norvegicus [7], the pEC50 is 6.77.
Consider `CC1OCC2(CN3CCC2CC3)O1` (single isomer, unassigned) [listing 2 of 2 here], for which the “Log EC50” value in the experiment filed under Rattus norvegicus [7] was below -4. In the experiment listed under Cavia porcellus [13], this molecule showed a pEC50 below 3.50.
With `C[C@@H]1OCC2(CN3CCC2CC3)O1` (stereo in doubt; 1A1) [listing 1 of 2 here], the “Log EC50” value in the experiment filed under Rattus norvegicus [7] is recorded as below -4.
As for `C[C@@H]1OCC2(CN3CCC2CC3)O1.C[C@H]1OCC2(CN3CCC2CC3)O1` (some centres undefined) [listing 1 of 2 here], the EC50 in the experiment filed under Cavia porcellus [1] was 21.9 µM; in the experiment listed under Cavia porcellus [6] it was 3310 nM. The FE came to 0.8 in the experiment filed under Cavia porcellus [3], 0.7 in the experiment listed under Rattus norvegicus [4] and 0.8 in the experiment listed under Cavia porcellus [5]. Besides, the negative logarithm of the EC50 (pEC50) in the experiment listed under Rattus norvegicus [7] was 5.24.
Turning to `C[C@@H]1OCC2(CN3CCC2CC3)O1` (stereo in doubt; 1A1) [listing 2 of 2 here], the K app was 55 µM in [2] and 64 µM in experiment [8].
On the same counts, the results for `C[C@@H]1OCC2(CN3CCC2CC3)O1.C[C@H]1OCC2(CN3CCC2CC3)O1` (some centres undefined) [listing 2 of 2 here] are 5.9 µM and 8.4 µM.
